Results reported in ChEMBL document CHEMBL4428057, “Discovery, Synthesis, and Evaluation of 2,4-Diaminoquinazolines as a Novel Class of Pancreatic β-Cell-Protective Agents against Endoplasmic Reticulum (ER) Stress” (J Med Chem, 2016).
pEC50: −log10 of the molar value. Active and inactive are the calls of the source. The rule behind the calls is not given here.

Experiments:
Beta-TC6 = assay: Protection against tunicamycin induced endoplasmic reticulum stress in mouse BetaTC6 cells assessed as increase in cell viability after 72 hrs by MTT assay; type: functional, cell-based
Method in brief: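 βTC6 cells (DMEM, 15% FBS) seeded at 3×10^3/well in 384-well plates with Tm 0.25 µg/mL ± compound or DMSO for 72 h. Viability by CellTiter-Glo (ATP luminescence) or MTT: 3 h with reagent at 37 °C, then 4 h with crystal-dissolving solution, absorbance at 570 nm. 3 replicate wells, 3 experiments.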

INS1 [1] = assay: Protection against tunicamycin induced endoplasmic reticulum stress in rat INS-1 cells assessed as increase in cell viability after 3 days by CellTiter-Glo assay; type: functional, cell-based; conditions: INS1, 72 h
Method in brief: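 INS-1 cells at 3×10^3/well (384-well) co-treated with Tm 0.1 µg/mL and compound for 72 h; CellTiter-Glo ATP luminescence. Activity is % rescue, with Tm alone = 0% and DMSO without Tm = 100%. EC50 from ten 2-fold serial dilutions by curve fit; triplicate.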

INS1 [2] = assay: Protection against BFA induced endoplasmic reticulum stress in rat INS-1 cells assessed as increase in cell viability at 20 uM after 72 hrs by CellTiter-Glo assay; type: functional, cell-based
Method in brief: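 INS-1 cells at 3×10^3/well (384-well) treated with brefeldin A 0.2 µg/mL ± compound 20 µM or DMSO for 72 h. Viability read as intracellular ATP by CellTiter-Glo luminescence. Means of 3 replicate wells, representative of 3 independent experiments; SD.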

INS1 [3] = assay: Reversal of tunicamycin suppressed INS2 mRNA levels in rat INS-1 cells at 20 uM after 24 hrs by qRT-PCR method; type: functional, cell-based
Method in brief: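 INS-1 cells (4×10^5/well, 6-well plates) given Tm 0.1 µg/mL ± compound 20 µM or DMSO for 24 h. INS1, INS2, PDX1 and MafA mRNA measured by qRT-PCR with rat primers. Means of 3 replicate wells, representative of 3 independent experiments; SD.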

[4] = target: T1, Eukaryotic translation initiation factor 2-alpha kinase 3 (Rattus norvegicus) (UniProt Q9Z1Z1); assay: Inhibition of PERK pathway in rat INS-1 cells assessed as reduction in tunicamycin induced ATF4 mRNA levels at 20 uM after 2 to 24 hrs by qRT-PCR method; type: cell-based
T1 sequence (whole entry): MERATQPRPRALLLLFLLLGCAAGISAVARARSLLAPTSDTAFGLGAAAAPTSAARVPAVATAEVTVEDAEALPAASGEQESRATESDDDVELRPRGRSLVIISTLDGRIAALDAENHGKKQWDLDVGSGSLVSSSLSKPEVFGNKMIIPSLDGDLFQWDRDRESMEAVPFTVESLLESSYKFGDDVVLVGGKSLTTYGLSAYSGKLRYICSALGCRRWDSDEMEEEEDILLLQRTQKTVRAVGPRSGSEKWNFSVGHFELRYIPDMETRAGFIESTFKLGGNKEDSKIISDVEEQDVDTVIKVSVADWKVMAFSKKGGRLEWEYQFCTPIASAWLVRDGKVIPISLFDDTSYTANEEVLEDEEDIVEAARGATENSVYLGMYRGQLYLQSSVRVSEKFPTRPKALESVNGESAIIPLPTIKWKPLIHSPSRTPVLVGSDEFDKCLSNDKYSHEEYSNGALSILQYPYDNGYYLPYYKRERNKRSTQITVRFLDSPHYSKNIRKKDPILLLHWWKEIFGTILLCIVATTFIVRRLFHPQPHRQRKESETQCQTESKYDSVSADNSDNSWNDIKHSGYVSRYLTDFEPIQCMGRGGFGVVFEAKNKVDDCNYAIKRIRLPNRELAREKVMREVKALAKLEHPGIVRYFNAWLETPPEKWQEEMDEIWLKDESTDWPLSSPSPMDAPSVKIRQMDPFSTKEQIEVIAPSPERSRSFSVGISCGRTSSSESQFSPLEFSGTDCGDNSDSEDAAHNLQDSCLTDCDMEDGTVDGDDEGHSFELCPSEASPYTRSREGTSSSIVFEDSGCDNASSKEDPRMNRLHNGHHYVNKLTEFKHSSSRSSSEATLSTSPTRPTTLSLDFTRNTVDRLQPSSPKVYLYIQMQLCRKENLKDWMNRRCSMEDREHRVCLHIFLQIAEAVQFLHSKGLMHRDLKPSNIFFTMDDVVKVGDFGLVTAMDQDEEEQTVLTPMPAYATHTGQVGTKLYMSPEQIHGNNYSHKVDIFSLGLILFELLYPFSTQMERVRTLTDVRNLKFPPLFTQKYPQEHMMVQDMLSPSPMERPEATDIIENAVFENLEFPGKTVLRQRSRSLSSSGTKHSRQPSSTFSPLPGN
Method in brief: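 ATF4 or CHOP mRNA measured by qRT-PCR in INS-1 cells treated with Tm 0.1 µg/mL ± compound 20 µM or DMSO for the indicated times. Expressed as fold-increase over untreated control; means of 3 replicate wells, representative of 3 independent experiments, SD.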

Rattus norvegicus = species on record: Rattus norvegicus; assay: Inhibition of IRE1alpha in rat INS-1 cells assessed as suppression of tunicamycin induced spliced XBP1 mRNA levels at 20 uM after 4 to 24 hrs in by qRT-PCR method; type: cell-based
Method in brief: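 Spliced XBP1 mRNA in INS-1 cells (4×10^5/well, 6-well plates) measured by qRT-PCR with splicing-specific primers after Tm 0.1 µg/mL ± compound 20 µM or DMSO for the indicated times. Expressed as fold-increase over untreated control; 3 replicate wells, representative of 3 experiments, SD.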

[5] = target: T1, Eukaryotic translation initiation factor 2-alpha kinase 3 (Rattus norvegicus); assay: Inhibition of PERK pathway in rat INS-1 cells assessed as reduction in tunicamycin induced CHOP protein levels at 20 uM after 2 to 24 hrs by Western blot analysis; type: cell-based
Method in brief: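 Western blots of INS-1 cells (8×10^5/60-mm dish) treated with Tm 0.1 µg/mL ± compound 20 µM or DMSO for the indicated times. Lysates with EDTA and phosphatase inhibitors; 20 µg protein on 7% SDS-PAGE, PVDF. Primary antibodies at 1:1000 against ATF4, CHOP, cleaved caspase 3 or PARP; α-tubulin loading control; HRP secondaries. Representative of 3 experiments.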

Pancreatic beta cell = assay: Suppression of tunicamycin impaired glucose-stimulated insulin secretion in human Beta cells at 10 to 20 uM preincubated for 48 hrs followed by glucose addition for 1 hr by ELISA; type: functional, cell-based
Method in brief: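 Human islets (50 of equal size) in 96-well plates given Tm 1 µg/mL plus compound for 48 h, preincubated 1 h in KRBH (pH 7.4) with 2.5 mM glucose, then stimulated 1 h with 2.5 or 20 mM glucose. Secreted insulin by human insulin ELISA, normalized to total protein by Bradford.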

INS1 [6] = assay: Protection against tunicamycin induced endoplasmic reticulum stress in rat INS-1 cells assessed as increase in cell viability at 5 uM after 72 hrs by CellTiter-Glo assay; type: functional, cell-based

inhibition [4]: Active
inhibition [5]: Active
SMILES: COc1ccc(CNc2nc(N3CCCCC3CO)nc3ccccc23)cc1 (racemic)
Activity (Beta-TC6): Dose-dependent effect
pEC50 (INS1 [1]): 6.25
Activity (INS1 [2]): Active
Activity (INS1 [3]): Active
inhibition (Rattus norvegicus): Active
Activity (Pancreatic beta cell): Active
Activity (INS1 [6]): Active
